Hits are enriched below; roughly 0.77% of the tested compounds scored in any of these assays.
hIAP act: increases human intestinal alkaline phosphatase activity | P09923 | purified human IAP, CDP-Star luminescence, 30 min; active compounds read high; 1 = vehicle-only enzyme, 0 = enzyme-free background | activation factor at 10 µM | hit rate 0.16% among 330,000 | AID 2524;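 active = activation factor of the enzyme at least 2-fold when tested at 20 µM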
Target sequence (P09923 whole entry, looked up): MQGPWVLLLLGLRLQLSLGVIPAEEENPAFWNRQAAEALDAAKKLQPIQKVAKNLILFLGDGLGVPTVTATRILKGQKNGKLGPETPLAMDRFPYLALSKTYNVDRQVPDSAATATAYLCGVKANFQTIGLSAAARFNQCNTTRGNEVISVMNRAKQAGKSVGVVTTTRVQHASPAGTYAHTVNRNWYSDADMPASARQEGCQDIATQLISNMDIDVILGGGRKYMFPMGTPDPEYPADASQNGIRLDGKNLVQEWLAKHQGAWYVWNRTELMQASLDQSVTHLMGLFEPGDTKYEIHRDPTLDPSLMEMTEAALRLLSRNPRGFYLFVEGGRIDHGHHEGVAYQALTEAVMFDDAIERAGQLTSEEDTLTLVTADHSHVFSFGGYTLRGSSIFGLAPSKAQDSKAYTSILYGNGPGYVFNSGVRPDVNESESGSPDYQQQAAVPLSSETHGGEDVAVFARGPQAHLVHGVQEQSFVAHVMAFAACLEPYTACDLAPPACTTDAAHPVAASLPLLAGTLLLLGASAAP
hIAP inh: blocks human intestinal alkaline phosphatase. purified IAP, CDP-Star luminescence, 30 min. inhibition, % at 10 µM. hit rate 0.12% among 330,000. AID 2544;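 active = inhibition reaching a set limit with compound at 10 µM in the primary screen, cut at about 35% in these data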;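 also: plate controls were DMSO wells with enzyme for no effect and no-enzyme buffer wells for full effect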
mIAP block: blocks mouse intestinal alkaline phosphatase | purified mouse IAP, CDP-Star luminescence, 30 min | inhibition, % at 10 µM | hit rate 0.2% among 330,000;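 active = inhibition of at least 40% at 10 µM in the primary screen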;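 also: plate controls were DMSO with enzyme for no effect and no enzyme wells for full effect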
mIAP activ: mouse IAP activation | muIAP, CDP-Star luminescence, 30 min; active compounds read high; 1 = vehicle-only enzyme signal, 0 = enzyme-free wells | activation factor at 10 µM | hit rate 0.24% among 330,000;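 active = activation factor of at least 2 at 20 µM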
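System: Mouse IAP enzyme | Also added: CDP-Star substrate | Dosing: Compounds dispensed in DMSO | Schedule: 30 min enzyme-substrate-compound incubation at room temperature | Technique: Chemiluminescence readout | Control set: DMSO-only wells and no-enzyme negative control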
bIAP inhibitor: intestinal alkaline phosphatase (bovine) inhibition | purified bovine IAP, CDP-star luminescence, 30 min | inhibition, % at 20 µM | 190,000 tested, under 10 active | AID 1019;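 active = over 50% inhibition of intestinal alkaline phosphatase at 20 µM in the single-dose screen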
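Incubation: 30 min reaction at room temperature / Material: purified bovine intestinal alkaline phosphatase (IAP) enzyme / Input: enzyme at 1/65,000,000 dilution / Dosing: 20 µM single dose / Signal: CDP-star luminescence signal / Reagent: CDP-star chemiluminescent phosphatase substrate, 30 µM final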
bIAP activator: increases bovine intestinal alkaline phosphatase activity | purified bovine IAP, CDP-star luminescence, 30 min; active compounds read high; fold of DMSO-control signal, blank-subtracted | activation factor at 20 µM | hit rate 0.17% among 200,000;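 active = activation factor of 2 or more at 20 µM, a signal rise over negative controls twice the positive control's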
An asterisk follows results filed as active; i = inactive; · = no result given.

SMILES	hIAP act	hIAP inh	mIAP block	mIAP activ	bIAP inhibitor	bIAP activator
COc1ccc(CCNC(=S)NC(=O)c2cccc([N+](=O)[O-])c2)cc1OC	1	0	2	0.98	·	·
COc1ccccc1C(=O)OC(C)CN1CCN(C)CC1 (centres undefined)	0.85	14	-2	1	·	·
CCCn1c(N)c(C(c2ccc(OC)cc2)N2CCN(c3ccccc3)CC2)c(=O)[nH]c1=O (centres undefined)	1.3	-25	-38	1.4	-156	2.6*
S=C(Nc1ccc(Oc2ccc(NC(=S)NC3CCCCC3)cc2)cc1)NC1CCCCC1	0.98	2	-142	2.4*	-39	1.4
Cn1cnnc1SCC(=O)N1CCN(C(=O)c2ccco2)CC1	0.91	9	-3	1	20	0.8
Cc1cc(C)cc(OCC(=O)Nc2ccccc2N2CCCCC2)c1	0.97	3	8	0.92	0	1
C[n+]1ccc(C(=O)Nc2ccccc2Cl)cc1	1	0	11	0.89	·	·
O=C(Cc1ccc(-c2ccccc2)cc1)OCC(=O)N1CCCC1=O	0.96	4	-10	1.1	-13	1.1
O=C(Cc1ccc(Cl)cc1)Nc1cccc(S(=O)(=O)N2CCCCC2)c1	0.89	11	-112	2.1*	·	·
Cc1cc(C)c(NC(=O)c2ccc(CN3CCc4ccccc4C3)cc2)c(C)c1	0.93	7	-4	1	-107	2.1*
Cc1cc(=O)oc(C)c1C(=O)NNC(=O)C1(C)CC1Br (centres undefined)	1.1	-8	-8	1.1	·	·
COc1cccc(NC(=O)Nc2ccncc2)c1	1.2	-21	7	0.93	-6	1.1
COc1ccccc1OC(=O)c1cc2ccccc2oc1=O	0.94	6	9	0.91	·	·
O=C(NCc1ccco1)c1sc(=S)n2c1[nH]c(=O)c1ccccc12	0.91	9	40*	0.6	12	0.9
NS(=O)(=O)c1ccc(N2N=C(c3ccccc3)CC2c2ccccc2)cc1 (centres undefined)	1.4	-37	-105	2.1*	12	0.9
Cc1cccc(NCc2nc3ccccc3n2Cc2ccccc2)c1	0.98	2	-9	1.1	i	9.5*
C=CCn1c(SCc2ccccc2F)nc2cc(C(=O)O)ccc2c1=O	0.95	5	0	1	·	·
CC(NC(=O)C1CC1)C(c1cccs1)N1CCN(c2ccccc2)CC1 (centres undefined)	0.93	7	-8	1.1	9	0.9
CCc1ccc(NC(=O)Nc2cccc(OC)c2)cc1	1	-2	-151	2.5*	6	0.9
COc1ccc(CNC(=O)CN2CCN(c3ccc(F)cc3)CC2)cc1	1.2	-18	-2	1	·	·
S=c1[nH]nc(CSCCOc2ccc(Cl)cc2Cl)o1	1.1	-10	2	0.98	·	·
COc1ccc(/C=C(\C#N)C(=O)Nc2cccc3ncccc23)cc1OC	1.2	-15	-14	1.1	·	·
CC(C)(C)NC(=O)CN(Cc1ccccc1)S(=O)(=O)c1ccccc1	1.1	-13	-4	1	·	·
CC(C)COc1ccc(CNC(=S)NCc2ccccc2)cc1	1.1	-5	-274	3.7*	35	0.7
O=C(NCc1ccccc1)c1nc2c(nnn2Cc2cccc(Cl)c2)c(=O)[nH]1	1.3	-26	-1	1	-116	2.2*
SMILES	hIAP act	hIAP inh	mIAP block	mIAP activ	bIAP inhibitor	bIAP activator
O=C(NN1C(=O)/C(=C/c2cc([N+](=O)[O-])ccc2O)SC1=S)c1ccccc1O	1.1	-5	51*	0.49	·	·
Cc1ccc(C(=O)OCC(=O)NC(C)C2CC3CCC2C3)cc1N (centres undefined)	1.1	-8	-5	1	·	·
S=C(Nc1ccc(Cl)cc1)NC1CCCCC1	0.91	9	-81	1.8	·	·
Cc1ccc(C(=O)NNC(=S)NC(=O)c2ccccc2)cc1	0.94	6	7	0.93	·	·
CCCN(C(=O)c1nc2nc(C)cc(C)n2n1)c1c(N)n(Cc2ccccc2)c(=O)[nH]c1=O	1.1	-9	1	0.99	·	·
COc1ccc(NS(=O)(=O)c2ccc(O)c(NC(=O)c3cc4c(C)nn(-c5ccc(F)cc5)c4s3)c2)cc1	1	-2	7	0.93	-2	1
CCOC(=O)c1c(C)[nH]c(C(=O)N/N=C\c2ccccc2O)c1C	·	·	·	·	-18	1.2
O=C(NN=C1CCCC1)c1sc2ccccc2c1Cl	1.2	-18	-2	1	36	0.6
CC(C)c1ccc(NC(=O)C(c2ccccc2)N2CC(=O)Nc3ccccc32)cc1 (centres undefined)	0.97	3	-108	2.1*	-5	1.1
Cc1cc(OCCCCn2ccnc2)cc(C)c1Cl	1.1	-15	4	0.96	i	16*
COc1ccccc1NS(=O)(=O)c1cc([N+](=O)[O-])ccc1N/N=C/c1c[nH]c2ccccc12	0.89	11	22	0.78	47	0.5
CCCCCCCCCCCC(=O)NC1CCS(=O)(=O)C1 (centres undefined)	1	-1	-7	1.1	0	1
COc1ccccc1/C=C/C=N/n1c(-c2ccco2)n[nH]c1=S	1.1	-14	17	0.83	·	·
COc1ccc(C)cc1NC(=O)CCS(=O)(=O)c1cc2c(cc1Cl)NC(=O)CO2	0.83	17	-4	1	·	·
O=C(COc1cccnc1[N+](=O)[O-])NCc1cccs1	0.94	6	7	0.93	-3	1
C[n+]1ccn(CC(=O)c2ccc(Cl)cc2)c1	1	-4	7	0.93	-148	2.5*
O=C(Oc1ccccc1C(=O)N1CCOCC1)c1ccc(Br)cc1	1	-2	11	0.89	-118	2.2*
COc1c(C(CC(C)C)OC(C)=O)ccc2c1C(=O)OCc1cc(C)cc(O)c1O2 (centres undefined)	0.89	12	5	0.95	·	·
CC(C)(C)NC(=O)C(c1ccc(F)cc1)N(CCc1ccccc1)C(=O)c1ccn[nH]1 (centres undefined)	1.9	-85	-6	1.1	-100	2*
O=C(Nc1ccc(F)cc1F)Nc1csc2ccccc12	0.96	4	-128	2.3*	·	·
Cc1cccc(NC(=S)NC(C)CCc2ccccc2)c1 (centres undefined)	1.1	-8	-117	2.2*	38	0.6
